{"source": "paper PMC3443740", "about": "(Journal of immunology (Baltimore, Md. : 1950), 2012)", "key": {"[1]": {"system": "panel of 121 kinases", "assay": "kinase selectivity profiling", "assay_type": "biochemical", "settings": "panel of 121 kinases in vitro; Ruxolitinib at 0.1 μM"}, "[2]": {"system": "BMDMs", "assay": "LPS induced IL-10 mRNA", "assay_type": "cell-based, mouse", "settings": "100 ng/ml LPS", "outline": "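BMDMs came from wild-type or IFNαβR knockout mice, cultured 7 d with mCSF and used 24 h after replating. They were pretreated 1 h with test compound (0.5 µM or 5 µM), then given 100 ng/ml E. coli O26:B6 LPS over a time course. IL-10 mRNA was measured by Q-PCR (18s-normalised) and secreted IL-10 by multiplex assay. SD from independent cultures of four mice.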"}, "[3]": {"system": "BMDMs", "assay": "LPS induced pro-inflammatory cytokine production in BMDMs", "assay_type": "cell-based, mouse", "outline": "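BMDMs came from wild-type, IL-10 knockout or IFNαβR knockout mice and were pretreated 1 h with 0.5 µM test compound. Stimulation was 100 ng/ml LPS over a time course, or LPS ± 100 ng/ml IL-10 for 6 h in IL-10 knockout cells. Secreted TNF-α, IL-6, IL-12p40 and IL-12p70 were measured by Luminex multiplex, and the matching mRNAs (IL-12p35 for p70) by 18s-normalised Q-PCR. Four mice per genotype.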"}, "[4]": {"system": "DBA/1J mice", "settings": "IP LPS, 5mg/kg Tofacitinib, ref [50]; cited from earlier work"}, "[5]": {"system": "phospho Tyr705 STAT3", "settings": "BMDMs, 100 ng/ml IL-10 30 min"}, "[6]": {"system": "phospho-Y701 STAT1", "settings": "BMDMs, 500 Units/ml IFNβ 30 min"}, "[7]": {"target": "IRAK1 (Homo sapiens, UniProt P51617)", "sequence (P51617 whole entry, species assumed)": "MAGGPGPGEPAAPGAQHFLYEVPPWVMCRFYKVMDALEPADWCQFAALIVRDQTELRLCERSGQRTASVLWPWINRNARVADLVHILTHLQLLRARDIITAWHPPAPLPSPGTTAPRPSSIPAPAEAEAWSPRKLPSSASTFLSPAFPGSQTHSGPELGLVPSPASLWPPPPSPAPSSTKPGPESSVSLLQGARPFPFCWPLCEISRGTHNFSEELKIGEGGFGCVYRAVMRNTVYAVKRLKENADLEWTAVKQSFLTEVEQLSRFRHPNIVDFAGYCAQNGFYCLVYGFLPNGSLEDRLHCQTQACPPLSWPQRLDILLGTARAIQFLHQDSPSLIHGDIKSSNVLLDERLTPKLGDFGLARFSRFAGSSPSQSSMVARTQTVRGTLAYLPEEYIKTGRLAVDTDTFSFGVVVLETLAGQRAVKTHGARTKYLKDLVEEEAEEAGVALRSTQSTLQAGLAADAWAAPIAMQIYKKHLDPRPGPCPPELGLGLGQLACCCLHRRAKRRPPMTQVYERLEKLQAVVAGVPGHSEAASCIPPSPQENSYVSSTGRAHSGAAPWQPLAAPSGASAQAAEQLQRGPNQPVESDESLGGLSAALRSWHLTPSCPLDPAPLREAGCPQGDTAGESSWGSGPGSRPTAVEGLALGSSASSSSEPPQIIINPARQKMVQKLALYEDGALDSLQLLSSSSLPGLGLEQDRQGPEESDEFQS", "assay": "in vitro protein kinase assay, IRAK1", "assay_type": "biochemical", "settings": "1 μM Ruxolitinib"}, "[8]": {"target": "TrkA (Homo sapiens, UniProt P04629)", "sequence (P04629 33-796, species assumed)": "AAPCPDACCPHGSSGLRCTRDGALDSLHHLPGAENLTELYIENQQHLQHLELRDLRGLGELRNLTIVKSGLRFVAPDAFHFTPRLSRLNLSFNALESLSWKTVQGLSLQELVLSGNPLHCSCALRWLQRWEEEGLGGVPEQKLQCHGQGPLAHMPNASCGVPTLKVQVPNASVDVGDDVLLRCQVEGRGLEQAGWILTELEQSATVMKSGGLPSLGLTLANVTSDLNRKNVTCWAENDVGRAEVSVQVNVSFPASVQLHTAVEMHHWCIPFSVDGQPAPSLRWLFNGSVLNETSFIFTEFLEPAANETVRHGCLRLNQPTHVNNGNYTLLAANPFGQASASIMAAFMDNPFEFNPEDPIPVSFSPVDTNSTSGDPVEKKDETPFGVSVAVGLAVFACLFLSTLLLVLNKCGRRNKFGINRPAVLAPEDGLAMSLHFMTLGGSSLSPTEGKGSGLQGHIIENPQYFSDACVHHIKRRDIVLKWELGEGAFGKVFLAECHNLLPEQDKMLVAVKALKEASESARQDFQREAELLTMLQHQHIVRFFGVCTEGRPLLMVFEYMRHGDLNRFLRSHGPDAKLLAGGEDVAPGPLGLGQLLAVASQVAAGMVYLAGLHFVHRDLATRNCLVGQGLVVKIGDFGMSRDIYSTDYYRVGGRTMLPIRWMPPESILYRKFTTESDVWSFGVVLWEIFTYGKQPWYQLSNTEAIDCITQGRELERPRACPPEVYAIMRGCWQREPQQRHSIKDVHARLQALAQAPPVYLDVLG", "assay": "in vitro protein kinase assay, TrkA", "assay_type": "biochemical", "settings": "read-out: inhibition of TrkA"}, "[9]": {"system": "BMDMs", "assay": "LPS induced signaling in BMDMs, immunoblotting", "assay_type": "cell-based, mouse", "settings": "0.5 μM Ruxolitinib, 100 ng/ml LPS", "outline": "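Wild-type mouse BMDMs were pretreated 1 h with 0.5 µM test compound, then stimulated with 100 ng/ml LPS for varying times. Cells were lysed directly in SDS sample buffer and run on 10% polyacrylamide gels, then transferred to nitrocellulose. Blots were probed for total and phospho STAT3 (Y705, S727), phospho-STAT1 Y701, ERK1/2, p38, phospho-JNK, phospho-p105 and IκBα, with HRP secondaries and ECL detection.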"}, "[10]": {"system": "BMDMs", "assay": "IFNβ induced IL-10 and IL-6 transcription in BMDMs", "assay_type": "cell-based, mouse", "settings": "0.5 μM Ruxolitinib, 500 Units/ml IFNβ, wild type BMDMs", "outline": "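Wild-type mouse BMDMs were grown 7 d from bone marrow in DMEM with 10% heat-inactivated FBS and 5 ng/ml mCSF, then replated and used 24 h later. Cells were pretreated 1 h with 0.5 µM test compound, then given 500 U/ml IFN-β for varying times. IL-10 or IL-6 mRNA was measured by SYBR green Q-PCR, normalised to 18s against unstimulated wild-type controls. Four mice, independent cultures.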"}, "[11]": {"target": "MARK3 (Homo sapiens, UniProt P27448)", "sequence (P27448 whole entry, species assumed)": "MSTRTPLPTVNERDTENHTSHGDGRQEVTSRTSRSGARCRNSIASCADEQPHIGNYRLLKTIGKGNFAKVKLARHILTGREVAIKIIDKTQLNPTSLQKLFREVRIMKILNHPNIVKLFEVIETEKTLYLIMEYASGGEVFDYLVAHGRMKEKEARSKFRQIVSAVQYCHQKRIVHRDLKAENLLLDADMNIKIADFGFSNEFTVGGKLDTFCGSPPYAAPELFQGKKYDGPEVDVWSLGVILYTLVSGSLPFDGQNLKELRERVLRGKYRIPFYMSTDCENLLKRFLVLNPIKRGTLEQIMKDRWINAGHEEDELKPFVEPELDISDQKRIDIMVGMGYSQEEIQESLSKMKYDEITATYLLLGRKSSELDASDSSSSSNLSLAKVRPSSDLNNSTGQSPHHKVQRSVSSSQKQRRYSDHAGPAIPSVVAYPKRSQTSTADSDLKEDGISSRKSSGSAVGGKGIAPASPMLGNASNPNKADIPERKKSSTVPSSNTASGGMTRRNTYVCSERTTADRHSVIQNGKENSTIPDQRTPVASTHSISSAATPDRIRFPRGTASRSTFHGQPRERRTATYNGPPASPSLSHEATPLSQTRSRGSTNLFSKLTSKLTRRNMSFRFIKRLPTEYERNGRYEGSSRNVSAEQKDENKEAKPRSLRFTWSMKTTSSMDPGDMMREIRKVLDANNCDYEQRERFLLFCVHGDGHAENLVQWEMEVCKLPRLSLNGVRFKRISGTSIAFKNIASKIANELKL", "assay": "in vitro protein kinase assay, MARK3", "assay_type": "biochemical", "settings": "1 μM Ruxolitinib"}, "[12]": {"settings": "0.5 μM Ruxolitinib, wild type BMDMs"}, "[13]": {"settings": "0.5 μM Ruxolitinib, 100 ng/ml LPS"}, "[14]": {"settings": "0.5 μM Ruxolitinib, 100 ng/ml LPS 6 h"}}}
{"smiles": "N#C/C(=C/c1ccc(O)c(O)c1)C(=O)NCc1ccccc1", "note": "[AG-490]", "values": [{"measurement": "selectivity in kinase panel", "setting": "[1]", "result": "could also block several Ser/Thr kinases"}]}
{"smiles": "C[C@@H]1CCN(C(=O)CC#N)C[C@@H]1N(C)c1ncnc2[nH]ccc12", "note": "[Tofacitinib]", "values": [{"measurement": "IL-10 mRNA at later time points", "setting": "[2]; 5 μM Tofacitinib", "result": "inhibited"}, {"measurement": "IL-10 secretion at 8 and 16h after LPS stimulation", "setting": "[2]; 5 μM Tofacitinib", "result": "decreased"}, {"measurement": "initial phase of IL-10 transcription", "setting": "[2]; 5 μM Tofacitinib", "result": "did not affect"}, {"measurement": "IL-6 secretion following 24h of LPS stimulation", "setting": "[3]; Tofacitinib", "result": "increased"}, {"measurement": "TNF and IL-12 production in response to a prolonged stimulation with LPS", "setting": "[3]; Tofacitinib at a concentration able to inhibit STAT3 phosphorylation", "result": "increased"}, {"measurement": "plasma IL-10 levels", "setting": "[4]", "result": "increased"}, {"measurement": "plasma levels of TNF, IL-6 and IL-12", "setting": "[4]", "result": "reduced"}, {"measurement": "IL-10 stimulated STAT3 phosphorylation", "setting": "[5]", "result": "able to block"}, {"measurement": "IFNβ stimulated STAT1 phosphorylation", "setting": "[6]", "result": "able to block"}]}
{"smiles": "N#CC[C@H](C1CCCC1)n1cc(-c2ncnc3[nH]ccc23)cn1", "note": "[Ruxolitinib]", "values": [{"measurement": "activity against IRAK1", "setting": "[7]", "result": "weak activity"}, {"measurement": "IL-10 levels secreted from IFNαβR knockout macrophages", "setting": "[2]; 0.5 μM Ruxolitinib", "result": "did not affect"}, {"measurement": "IL-10 secreted into the media at later time points (8 to 24 h)", "setting": "[2]; [12]", "result": "decrease"}, {"measurement": "IL-10 secretion at 4 h", "setting": "[2]; [12]", "result": "unaffected"}, {"measurement": "initial transcription of IL-10", "setting": "[2]; [12]", "result": "did not affect"}, {"measurement": "transcription of IL-10 at later time points", "setting": "[2]; [12]", "result": "reduce"}, {"measurement": "IL-6 production from IFNαβR knockout macrophages", "setting": "[3]; [13]", "result": "increased"}, {"measurement": "IL-6 production from wild type cells", "setting": "[3]; [13]", "result": "increased"}, {"measurement": "TNFα production in IL-10 knockout cells", "setting": "[3]; [13]", "result": "little effect"}, {"measurement": "peak amount of LPS-induced IL-12 mRNA in IL-10 knockout cells", "setting": "[3]; [13]", "result": "decreased"}, {"measurement": "secreted levels of IL-6 in wild type and IL-10 knockout cells", "setting": "[3]; [13]", "result": "intermediate between the wild type and IL-10 knockout cells"}, {"measurement": "production of IL-6 by LPS in IL-10 knockout BMDMs", "setting": "[3]; [14]", "result": "moderately decreased"}, {"measurement": "production of TNFα by LPS in IL-10 knockout BMDMs (decrease)", "setting": "[3]; [14]", "result": "to a lesser extent"}, {"measurement": "TNFα mRNA and secreted protein levels in wild type cells", "setting": "[3]; 0.5 μM Ruxolitinib, 100 ng/ml LPS, to similar values as IL-10 knockout BMDMs", "result": "increased"}, {"measurement": "inhibitory effects of IL-10 on TNFα and IL-6 production", "setting": "[3]; IL-10 knockout BMDMs, 0.5 μM Ruxolitinib, LPS and 100 ng/ml IL-10 6 h", "result": "blocked"}, {"measurement": "inhibition at 0.1 µM", "setting": "[8]", "result": "> 50", "unit": "%"}, {"measurement": "LPS induced STAT1 Y701 phosphorylation", "setting": "[9]", "result": "blocked"}, {"measurement": "TLR4 induced activation of the ERK1/2, p38 or JNK MAPK cascades", "setting": "[9]", "result": "did not affect"}, {"measurement": "activation of the NFκB pathway (IκBα degradation, p105 and IκBα phosphorylation)", "setting": "[9]", "result": "no major affects"}, {"measurement": "phosphorylation of STAT3 on S727", "setting": "[9]", "result": "not blocked"}, {"measurement": "phosphorylation of STAT3 on Y705 in response to LPS", "setting": "[9]", "result": "completely blocked"}, {"measurement": "IFNβ induced IL-10 transcription", "setting": "[10]", "result": "greatly reduced"}, {"measurement": "IFNβ stimulated IL-6 transcription", "setting": "[10]", "result": "inhibited"}, {"measurement": "activity against MARK3", "setting": "[11]", "result": "weak activity"}]}
